Test results taken from ChEMBL document CHEMBL1141682, “Discovery of novel potent and selective dipeptide hepatitis C virus NS3/4A serine protease inhibitors” (Bioorg Med Chem Lett, 2008).

How the values were obtained:
[1] = Inhibition of full length HCV NS3/4A protease; design: species or system Hepacivirus hominis
Procedure, shortened: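 Full-length recombinant genotype 1 NS3 protease was run with a truncated NS4A cofactor in a biochemical assay. Inhibition constants (Ki) are reported.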

Hepatitis C virus = assay: Inhibition of HCV replication in human HuH7-Rep cells containing subgenomic bicistronic clone; type: functional, organism-based, Hepacivirus hominis; details: Huh-7
Procedure, shortened: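 Huh7 cells carried the subgenomic bicistronic replicon clone ET with a luciferase reporter. EC50 is the concentration that cut luciferase signal by 50% relative to untreated control.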

[2] = Metabolic stability in human liver microsomess after 15 mins at 5 uM; type: ADME, Microsome; details: liver microsomes
Procedure, shortened: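 Compound at 5 µM was incubated with human liver microsomes for 15 min at 37 °C. Stability is expressed as percent of compound metabolized.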

[3] = Permeability from apical to basolateral side of human Caco-2 cells; type: ADME, cell-based
MT4 = assay: Cytotoxicity against human MT4 cells by LTR-luciferase assay; type: functional
Procedure, shortened: (§1)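 Cytotoxicity was tested in MT4-LTR-Luc and Huh7-CMV-Luc reporter cell lines. Results are given as CC50.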

Huh-7 = assay: Cytotoxicity against human HuH7 cells by CMV-luciferase assay; type: functional; procedure, shortened: as §1
[4] = Plasma concentration in Sprague-Dawley rat at 2 mg/kg, iv after 0.12 hrs; type: ADME, organism-based; design: dose 2 mg/kg, route intravenous
Procedure, shortened: (§2)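 Male SD rats (n = 2 per route) got a single dose: 2 mg/kg IV in 20% hydroxypropyl-β-cyclodextrin, or 10 mg/kg oral in 50% PEG400 with 2.5% vitamin E-TPGS. Plasma was sampled out to 8 h. Heart and liver levels were taken at 8 h. Oral half-life was fitted over 2–8 h. Bioavailability compares oral against IV exposure.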

[5] = Plasma concentration in Sprague-Dawley rat at 2 mg/kg, iv after 0.33 hrs; type: ADME, organism-based; design: dose 2 mg/kg, route intravenous; procedure, shortened: as §2
[6] = Plasma concentration in Sprague-Dawley rat at 2 mg/kg, iv after 1 hr; type: ADME, organism-based; design: dose 2 mg/kg, route intravenous; procedure, shortened: as §2
[7] = Plasma concentration in Sprague-Dawley rat at 2 mg/kg, iv after 2 hrs; type: ADME, organism-based; design: dose 2 mg/kg, route intravenous; procedure, shortened: as §2
[8] = Plasma concentration in Sprague-Dawley rat at 2 mg/kg, iv after 4 hrs; type: ADME, organism-based; design: dose 2 mg/kg, route intravenous; procedure, shortened: as §2
[9] = Plasma concentration in Sprague-Dawley rat at 2 mg/kg, iv after 8 hrs; type: ADME, organism-based; design: dose 2 mg/kg, route intravenous; procedure, shortened: as §2
[10] = Plasma concentration in Sprague-Dawley rat at 10 mg/kg, po after 0.5 hrs; type: ADME, organism-based; design: dose 10 mg/kg, route oral; procedure, shortened: as §2
[11] = Plasma concentration in Sprague-Dawley rat at 10 mg/kg, po after 1 hr; type: ADME, organism-based; design: dose 10 mg/kg, route oral; procedure, shortened: as §2
[12] = Plasma concentration in Sprague-Dawley rat at 10 mg/kg, po after 2 hrs; type: ADME, organism-based; design: dose 10 mg/kg, route oral; procedure, shortened: as §2
[13] = Plasma concentration in Sprague-Dawley rat at 10 mg/kg, po after 4 hrs; type: ADME, organism-based; design: dose 10 mg/kg, route oral; procedure, shortened: as §2
[14] = Plasma concentration in Sprague-Dawley rat at 10 mg/kg, po after 8 hrs; type: ADME, organism-based; design: dose 10 mg/kg, route oral; procedure, shortened: as §2
[15] = Cmax in Sprague-Dawley rat at 10 mg/kg, po; type: ADME, organism-based; design: dose 10 mg/kg, route oral; details: in vivo; procedure, shortened: as §2
[16] = Tmax in Sprague-Dawley rat at 10 mg/kg, po; type: ADME, organism-based; design: dose 10 mg/kg, route oral; details: in vivo; procedure, shortened: as §2
[17] = Half life (2 to 8 hrs) in Sprague-Dawley rat at 2 mg/kg, iv; type: ADME, organism-based; design: dose 2 mg/kg, route intravenous; details: in vivo
[18] = Half life (2 to 8 hrs) in Sprague-Dawley rat at 10 mg/kg, po; type: ADME, organism-based; design: dose 10 mg/kg, route oral; details: in vivo; procedure, shortened: as §2
[19] = AUC (0 to 8 hrs) in Sprague-Dawley rat at 2 mg/kg, iv; type: ADME, organism-based; design: time < 8 hr, dose 2 mg/kg, route intravenous; details: plasma; procedure, shortened: as §2
Rattus norvegicus [20] = assay: AUC (0 to infinity) in Sprague-Dawley rat at 2 mg/kg, iv; type: ADME, organism-based, Plasma; design: time infinity, dose 2 mg/kg, route intravenous; details: in vivo; procedure, shortened: as §2
[21] = AUC (0 to infinity) in Sprague-Dawley rat at 10 mg/kg, po; type: ADME, organism-based; design: time infinity, dose 10 mg/kg, route oral; details: plasma; procedure, shortened: as §2
[22] = Volume of distribution in steady state in Sprague-Dawley rat at 2 mg/kg, iv; type: ADME, organism-based; design: dose 2 mg/kg, route intravenous; details: in vivo, read-out: Vdss; procedure, shortened: as §2
Rattus norvegicus [23] = assay: Clearance in Sprague-Dawley rat at 2 mg/kg, iv; type: ADME, organism-based; design: dose 2 mg/kg, route intravenous; details: in vivo; procedure, shortened: as §2
[24] = Oral bioavailability in Sprague-Dawley rat at 10 mg/kg, po; type: ADME, organism-based; details: in vivo; procedure, shortened: as §2
[25] = Drug level in Sprague-Dawley rat heart at 2 mg/kg, iv after 8 hrs; type: ADME, organism-based; design: dose 2 mg/kg, route intravenous; details: read-out: Drug uptake; procedure, shortened: as §2
[26] = Drug level in Sprague-Dawley rat heart at 10 mg/kg, po after 8 hrs; type: ADME, organism-based; design: dose 10 mg/kg, route oral; procedure, shortened: as §2
[27] = Drug level in Sprague-Dawley rat liver at 2 mg/kg, iv after 8 hrs; type: ADME, organism-based; design: dose 2 mg/kg, route intravenous; details: read-out: Drug uptake; procedure, shortened: as §2
[28] = Drug level in Sprague-Dawley rat liver at 10 mg/kg, po after 8 hrs; type: ADME, organism-based; design: dose 10 mg/kg, route oral; details: read-out: Drug uptake; procedure, shortened: as §2
[29] = AUC (0 to 8 hrs) in Sprague-Dawley rat at 10 mg/kg, po; type: ADME, organism-based; design: time < 8 hr, dose 10 mg/kg, route oral; details: plasma; procedure, shortened: as §2

COc1ccc2c(O[C@@H]3C[C@H]4C(=O)N[C@]5(C(=O)NS(=O)(=O)C6CC6)C[C@H]5/C=C\CCCCCCC(=O)N4C3)cc(-c3nccs3)nc2c1Br
Ki [1]: 0.1 nM | EC50 (Hepatitis C virus): 1.9 nM | metabolized at 0.25 h, 5 µM [2]: 100%

COc1ccc2c(O[C@@H]3C[C@H]4C(=O)N[C@]5(C(=O)NS(=O)(=O)C6CC6)C[C@H]5/C=C\CCCCCC(=O)N4C3)cc(-c3nc(C(C)C)cs3)nc2c1C
Ki [1]: 0.2 nM | EC50 (Hepatitis C virus): 3.55 nM | metabolized at 0.25 h, 5 µM [2]: 50.2%

COc1ccc2c(O[C@@H]3C[C@H]4C(=O)N[C@]5(C(=O)NS(=O)(=O)C6(C)CC6)C[C@H]5/C=C\CCCCCC(=O)N4C3)cc(-c3nc(C(C)C)cs3)nc2c1Cl
Ki [1]: 0.2 nM | EC50 (Hepatitis C virus): 3.76 nM | metabolized at 0.25 h, 5 µM [2]: 42.6% | Papp A→B [3]: 11.1 ×10⁻⁶ cm/s | CC50 (MT4): > 20000 nM | CC50 (Huh-7): > 20000 nM | concentration at 0.12 h [4]: 1500 ng/mL | concentration at 0.33 h [5]: 708 ng/mL | concentration at 1 h [6]: 449 ng/mL | concentration at 2 h [7]: 290 ng/mL | concentration at 4 h [8]: 139 ng/mL | concentration at 8 h [9]: 53 ng/mL | concentration at 0.5 h [10]: 698 ng/mL | concentration at 1 h [11]: 693 ng/mL | concentration at 2 h [12]: 632 ng/mL | concentration at 4 h [13]: 363 ng/mL | concentration at 8 h [14]: 133 ng/mL | Cmax [15]: 715 ng/mL | Tmax [16]: 0.75 h | half-life [17]: 2.49 h | half-life [18]: 2.73 h | AUC(0-t) at 8 h [19]: 1960 ng·h/mL | AUC (Rattus norvegicus [20]): 2154 ng·h/mL | AUC(0-inf) [21]: 3610 ng·h/mL | Vd [22]: 2.75 L/kg | CL (Rattus norvegicus [23]): 65.7 mL/min/kg | bioavailability [24]: 31% | concentration at 8 h [25]: 15.1 ng/g | concentration at 8 h [26]: 35.8 ng/g | concentration at 8 h [27]: 3660 ng/g | concentration at 8 h [28]: 7660 ng/g | AUC(0-t) at 8 h [29]: 3070 ng·h/mL

COc1ccc2c(O[C@@H]3C[C@H]4C(=O)N[C@]5(C(=O)O)C[C@H]5/C=C\CCCCCCC(=O)N4C3)cc(-c3nc(C(C)C)cs3)nc2c1
Ki [1]: 18 nM | EC50 (Hepatitis C virus): 5040 nM

COc1ccc2c(O[C@@H]3C[C@H]4C(=O)N[C@]5(C(=O)NS(=O)(=O)C6CC6)C[C@H]5/C=C\CCCCCCC(=O)N4C3)cc(-c3nc(C(C)C)cs3)nc2c1C
Ki [1]: 2.8 nM | EC50 (Hepatitis C virus): 5.84 nM

COc1ccc2c(O[C@@H]3C[C@H]4C(=O)N[C@]5(C(=O)O)C[C@H]5/C=C\CCCCC[C@H](NC(=O)OC5CCCC5)C(=O)N4C3)cc(-c3csc(NC(C)C)n3)nc2c1 [CILUPREVIR]
Ki [1]: 0.3 nM | EC50 (Hepatitis C virus): 1.63 nM | metabolized at 0.25 h, 5 µM [2]: 28.5%

COc1ccc2c(O[C@@H]3C[C@H]4C(=O)N[C@]5(C(=O)NS(=O)(=O)C6CC6)C[C@H]5/C=C\CCCCCC(=O)N4C3)cc(-c3nc(C(C)C)cs3)nc2c1Cl
Ki [1]: 0.4 nM | EC50 (Hepatitis C virus): 11.7 nM

COc1ccc2c(O[C@@H]3C[C@H]4C(=O)N[C@]5(C(=O)NS(=O)(=O)C6CC6)C[C@H]5/C=C\CCCCCCC(=O)N4C3)cc(-c3nccs3)nc2c1C
Ki [1]: 0.5 nM | EC50 (Hepatitis C virus): 4.37 nM | metabolized at 0.25 h, 5 µM [2]: 98.4%

COc1ccc2c(O[C@@H]3C[C@H]4C(=O)N[C@]5(C(=O)NS(=O)(=O)C6CC6)C[C@H]5/C=C\CCCCCCC(=O)N4C3)cc(-c3nc(C(C)C)cs3)nc2c1
Ki [1]: 0.65 nM | EC50 (Hepatitis C virus): 18 nM | metabolized at 0.25 h, 5 µM [2]: 98%

COc1ccc2c(O[C@@H]3C[C@H]4C(=O)N[C@]5(C(=O)NS(=O)(=O)C6(C)CC6)C[C@H]5/C=C\CCCCCC(=O)N4C3)cc(-c3nc(C(C)C)cs3)nc2c1C
Ki [1]: 0.4 nM | EC50 (Hepatitis C virus): 14.1 nM | metabolized at 0.25 h, 5 µM [2]: 28.8%

COc1ccc2c(O[C@@H]3C[C@H]4C(=O)N[C@]5(C(=O)NS(=O)(=O)C6CC6)C[C@H]5/C=C\CCCCCCC(=O)N4C3)cc(-c3csc(NC(C)C)n3)nc2c1
Ki [1]: 0.9 nM | EC50 (Hepatitis C virus): 20.4 nM | metabolized at 0.25 h, 5 µM [2]: 91.5%

COc1ccc2c(O[C@@H]3C[C@H]4C(=O)N[C@]5(C(=O)NS(=O)(=O)C6CC6)C[C@H]5/C=C\CCCCCCC(=O)N4C3)cc(-c3cscn3)nc2c1
Ki [1]: 0.5 nM | EC50 (Hepatitis C virus): 3.97 nM

COc1ccc2c(O[C@@H]3C[C@H]4C(=O)N[C@]5(C(=O)NS(=O)(=O)C6CC6)C[C@H]5/C=C\CCCCCC(=O)N4C3)cc(-c3nc(C(C)C)cs3)nc2c1
Ki [1]: 0.4 nM | EC50 (Hepatitis C virus): 23.9 nM | metabolized at 0.25 h, 5 µM [2]: 82.4%

COc1ccc2c(O[C@@H]3C[C@H]4C(=O)N[C@]5(C(=O)O)C[C@H]5/C=C\CCCCCCC(=O)N4C3)cc(-c3csc(NC(C)C)n3)nc2c1
Ki [1]: 46 nM | EC50 (Hepatitis C virus): 1980 nM

COc1ccc2c(O[C@@H]3C[C@H]4C(=O)N[C@]5(C(=O)NS(=O)(=O)C6CC6)C[C@H]5/C=C\CCCCCCC(=O)N4C3)cc(-c3nccs3)nc2c1
Ki [1]: 1 nM | EC50 (Hepatitis C virus): 16.8 nM | metabolized at 0.25 h, 5 µM [2]: 100%
